# Test results reported in ChEMBL document CHEMBL2177040, “Down-regulation of the human VEGF gene expression by perylene monoimide derivatives” (Bioorg Med Chem Lett, 2012).
# Active and inactive are the calls of the source. No cut-off for these calls is given here.
# Experiments:
# Nucleic Acid [1] = experiment: Binding affinity to Bcl2 quadruplex DNA in human A549 cells assessed as downregulation of Bcl2 mRNA expression in human A549 cells after 24 hrs by semi-quantitative RT-PCR analysis; assay type: cell-based
# [2] = Solubility of the compound in Tris-HCl buffer at 40 uM at pH 7.4 after 1 to 72 hrs by spectroscopic analysis in presence of salmon sperm DNA duplex; assay type: physicochemical; details: pH 7.4, 40 µM
# Procedure, shortened: (§1)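 Visible absorbance spectra of compound (40 µM) in 10 mM Tris-HCl pH 7.4 with 100 mM KCl, without DNA, with preformed VEGF quadruplex (20 µM V32G), or with salmon sperm duplex DNA matched in absorbance to the quadruplex; recorded at 0, 8 and 72 h incubation.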
# Nucleic Acid [3] = experiment: Binding affinity to c-Myc quadruplex DNA in human A549 cells assessed as downregulation of c-Myc mRNA expression after 24 hrs by semi-quantitative RT-PCR analysis; assay type: cell-based
# Nucleic Acid [4] = experiment: Binding affinity to VEGF quadruplex DNA in human MCF7 cells assessed as downregulation of VEGF mRNA expression at 0.75 to 6 uM after 24 hrs by semi-quantitative RT-PCR analysis; assay type: cell-based
# Nucleic Acid [5] = experiment: Binding affinity to VEGF quadruplex DNA in human A549 cells assessed as downregulation of VEGF protein level after 24 hrs by Western blot analysis; assay type: cell-based
# Procedure, shortened: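 A549 cells (3.0 × 10^5) treated with a range of compound concentrations for 24 h; lysate proteins separated by SDS-PAGE and blotted with rabbit polyclonal anti-VEGF, detected with HRP-conjugated goat anti-rabbit IgG.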
# A549 [6] = experiment: Cytotoxicity against human A549 cells assessed as cell viability after 72 hrs by SRB assay; assay type: functional, cell-based; details: A549, 72 h
# Procedure, shortened: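 Sulforhodamine B colorimetric assay on A549 cells. IC50 derived from the concentration versus percent growth inhibition curve. Mean ± standard deviation of three independent experiments, each in triplicate.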
# Nucleic Acid [7] = experiment: Binding affinity to VEGF VT-66-G-quadruplex DNA after 30 mins by DNA polymerase stop assay; assay type: nucleic-acid assay
# Procedure, shortened: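 Polymerase stop: compound (twofold dilution) with template VT-66 (100 nM) and FAM-labelled primer P16 (100 nM) in 10 mM Tris-HCl pH 7.4, denatured 95 °C 5 min, slow-cooled to 37 °C. Extension started with dNTPs, 3 mM MgCl2 and Klenow fragment (1 unit), 37 °C 30 min. Resolved on 12% denaturing PAGE; stopped/(stopped+full-length) ratio plotted against concentration.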
# Nucleic Acid [8] = experiment: Binding affinity to VEGF V32G-G-quadruplex DNA after 10 hrs by polyacrylamide electrophoresis; assay type: nucleic-acid assay
# Procedure, shortened: (§2)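 Duplex/G-quadruplex competition: FAM-labelled G-rich strand V32G (2 µM) plus complementary C-rich strand (2 µM) with twofold-diluted compound in Tris-HCl pH 7.4, 100 mM KCl; denatured 95 °C 5 min, slow-cooled to 55 °C and held 10 h, then rapidly cooled to 4 °C. Products resolved on 16% native PAGE containing 50 mM KCl (4 °C, 350 V, 10 h); duplex vs monomeric quadruplex bands imaged.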
# Nucleic Acid [9] = experiment: Binding affinity to VEGF quadruplex DNA in human A549 cells assessed as downregulation of VEGF121 mRNA expression after 24 hrs by semi-quantitative RT-PCR analysis; assay type: cell-based
# Procedure, shortened: (§3)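 A549 cells (3.0 × 10^5) exposed to a range of compound concentrations for 24 h; total RNA reverse-transcribed and cDNA amplified with gene-specific primers at a cycle number chosen per gene for linear signal. VEGF bands quantified by densitometry, normalized to GAPDH; three separate experiments.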
# HCT-15 = experiment: Cytotoxicity against human HCT15 cells assessed as cell viability after 72 hrs by SRB assay; assay type: functional, cell-based; details: HCT-15, 72 h
# Nucleic Acid [10] = experiment: Binding affinity to VEGF quadruplex DNA in human A549 cells assessed as downregulation of VEGF mRNA expression after 24 hrs by semi-quantitative RT-PCR analysis; assay type: cell-based; procedure, shortened: as §3
# [11] = Solubility of the compound in Tris-HCl buffer at 40 uM at pH 7.4 after 1 to 72 hrs by spectroscopic analysis in presence of VEGF quadruplex; assay type: physicochemical; details: pH 7.4, 40 µM; procedure, shortened: as §1
# Nucleic Acid [12] = experiment: Binding affinity to VEGF quadruplex DNA in human HCT15 cells assessed as downregulation of VEGF mRNA expression at 0.75 to 6 uM after 24 hrs by semi-quantitative RT-PCR analysis; assay type: cell-based; details: HCT-15
# Nucleic Acid [13] = experiment: Binding affinity to VEGF quadruplex DNA in human HeLa cells assessed as downregulation of VEGF mRNA expression at 0.75 to 6 uM after 24 hrs by semi-quantitative RT-PCR analysis; assay type: cell-based
# HeLa = experiment: Cytotoxicity against human HeLa cells assessed as cell viability after 72 hrs by SRB assay; assay type: functional, cell-based
# A549 [14] = experiment: Downregulation of GAPDH mRNA expression in human A549 cells at 0.75 to 6 uM after 24 hrs by semi-quantitative RT-PCR analysis; assay type: functional, cell-based
# Procedure, shortened: (§4)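 A549 cells (3.0 × 10^5) treated 24 h at graded compound concentrations; RNA reverse-transcribed and GAPDH cDNA amplified by gene-specific PCR at a cycle number chosen for linear signal, with band intensity by semi-quantitative gel read-out.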
# A549 [15] = experiment: Downregulation of Max mRNA expression in human A549 cells at 0.75 to 6 uM after 24 hrs by semi-quantitative RT-PCR analysis; assay type: functional, cell-based
# Nucleic Acid [16] = experiment: Binding affinity to VEGF quadruplex DNA in human A549 cells assessed as downregulation of VEGF165 mRNA expression after 24 hrs by semi-quantitative RT-PCR analysis; assay type: cell-based; procedure, shortened: as §3
# [17] = Solubility of the compound in Tris-HCl buffer at 40 uM at pH 7.4 after 72 hrs by spectroscopic analysis in absence of DNA; assay type: physicochemical; details: pH 7.4, 72 h; procedure, shortened: as §1
# Nucleic Acid [18] = experiment: Binding affinity to VEGF quadruplex DNA at 40 uM after 1 to 72 hrs by spectroscopic analysis; assay type: nucleic-acid assay; procedure, shortened: as §1
# A549 [19] = experiment: Downregulation of COX2 mRNA expression in human A549 cells at 0.75 to 6 uM after 24 hrs by semi-quantitative RT-PCR analysis; assay type: functional, cell-based
# MCF7 = experiment: Cytotoxicity against human MCF7 cells assessed as cell viability after 72 hrs by SRB assay; assay type: functional, cell-based; details: MCF7, 72 h
# Nucleic Acid [20] = experiment: Binding affinity to VEGF quadruplex DNA in human A549 cells assessed as downregulation of VEGF protein level at 0.2 to 2.8 uM after 24 hrs by Western blot analysis; assay type: cell-based
# Procedure, shortened: (§5)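 A549 cells (3.0 × 10^5) exposed to a range of compound concentrations for 24 h. Lysate proteins separated by SDS-PAGE and blotted with rabbit polyclonal VEGF antibody, then HRP-conjugated goat anti-rabbit IgG. Top concentrations chosen from cytotoxicity data.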
# Nucleic Acid [21] = experiment: Binding affinity to VEGF quadruplex DNA in human A549 cells assessed as downregulation of VEGF protein level at 3.1 to 50 uM after 24 hrs by Western blot analysis; assay type: cell-based; procedure, shortened: as §5
# [22] = Solubility of the compound in Tris-HCl buffer at 40 uM at pH 7.4 after 1 to 72 hrs by spectroscopic analysis in absence of DNA; assay type: physicochemical; details: pH 7.4, 40 µM
# Procedure, shortened: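 Compound at 40 µM in 10 mM Tris-HCl pH 7.4 with 100 mM KCl, without DNA. Visible absorbance spectra recorded at 0, 8 and 72 h.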
# Nucleic Acid [23] = experiment: Binding affinity to VEGF V32G-G-quadruplex DNA at 1 to 32 uM after 10 hrs by polyacrylamide electrophoresis; assay type: nucleic-acid assay; procedure, shortened: as §2
# A549 [24] = experiment: Downregulation of Max mRNA expression in human A549 cells at 3 to 24 uM after 24 hrs by semi-quantitative RT-PCR analysis; assay type: functional, cell-based
# A549 [25] = experiment: Downregulation of COX2 mRNA expression in human A549 cells at 3 to 24 uM after 24 hrs by semi-quantitative RT-PCR analysis; assay type: functional, cell-based
# A549 [26] = experiment: Downregulation of GAPDH mRNA expression in human A549 cells at 3 to 24 uM after 24 hrs by semi-quantitative RT-PCR analysis; assay type: functional, cell-based; procedure, shortened: as §4
# Nucleic Acid [27] = experiment: Binding affinity to VEGF quadruplex DNA in human A549 cells assessed as downregulation of VEGF165 mRNA expression at 50 uM after 24 hrs by semi-quantitative RT-PCR analysis; assay type: cell-based
# Procedure, shortened: (§6)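 A549 cells (3.0 × 10^5) treated 24 h. Total RNA extracted and reverse-transcribed; cDNA amplified with gene-specific primers, with cycle number set so that product intensity tracks cDNA amount. Both VEGF bands quantified by scan densitometry and normalised to GAPDH; three separate experiments.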
# [28] = Inhibition of DNA polymerase at > 1 uM
# Procedure, shortened: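 Klenow polymerase stop assay. Template VT-66 (100 nM) and FAM-primer P16 (100 nM) with twofold-diluted compound in 10 mM Tris-HCl pH 7.4, denatured 95 °C 5 min, slow-cooled to 37 °C. Extension started with dNTPs, 3 mM MgCl2 and Klenow fragment (1 unit), 37 °C 30 min. Products on 12% denaturing PAGE; stopped/total extended ratio plotted.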
# Nucleic Acid [29] = experiment: Binding affinity to VEGF quadruplex DNA in human A549 cells assessed as downregulation of VEGF121 mRNA expression at 50 uM after 24 hrs by semi-quantitative RT-PCR analysis; assay type: cell-based; procedure, shortened: as §6
# Nucleic Acid [30] = experiment: Binding affinity to VEGF V32G-double stranded DNA at 1 to 32 uM after 10 hrs by polyacrylamide electrophoresis; assay type: nucleic-acid assay
# Procedure, shortened: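 FAM-labeled VEGF G-rich strand (V32G, 2 µM) plus complementary C-rich strand (2 µM) with twofold-diluted compound in Tris-HCl pH 7.4, 100 mM KCl. Denatured 95 °C 5 min, slow-cooled to 55 °C, held 10 h, then rapidly cooled to 4 °C. Separated on 16% native PAGE with 50 mM KCl (4 °C, 350 V, 10 h); duplex vs monomeric quadruplex bands imaged.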
solubility [2],solubility [11],Structure (SMILES),Activity (Nucleic Acid [1]),Activity (Nucleic Acid [3]),Activity (Nucleic Acid [5]),IC50 (A549 [6]),Activity (Nucleic Acid [7]),Activity (Nucleic Acid [9]),Activity (Nucleic Acid [10]),Activity (A549 [14]),Activity (A549 [15]),Activity (Nucleic Acid [16]),Activity (Nucleic Acid [18]),Activity (A549 [19]),Activity (Nucleic Acid [20]),Activity (Nucleic Acid [21]),solubility [22],Activity (Nucleic Acid [23]),other results
soluble,soluble,CCN(CC)CCN1C(=O)c2ccc3c4cccc5c(N6CCNCC6)ccc(c6ccc(c2c36)C1=O)c54,Dose-dependent effect,Dose-dependent effect,Dose-dependent effect,4 µM,Dose-dependent effect,Dose-dependent effect,Dose-dependent effect,inactive,inactive,Dose-dependent effect,inactive,inactive,–,–,–,–,Activity (Nucleic Acid [4]): Active; Activity (Nucleic Acid [8]): Active; IC50 (HCT-15): 4.7 µM; Activity (Nucleic Acid [12]): Active; Activity (Nucleic Acid [13]): Active; IC50 (HeLa): 3 µM; solubility [17]: soluble; IC50 (MCF7): 5.5 µM
soluble,soluble,CC[N+](C)(CC)CCN1C(=O)c2ccc3c4cccc5cccc(c6ccc(c2c36)C1=O)c54.Cc1ccc(S(=O)(=O)[O-])cc1,Dose-dependent effect,Dose-dependent effect,–,3.2 µM,Dose-dependent effect,Dose-dependent effect,Dose-dependent effect,inactive,inactive,Dose-dependent effect,–,inactive,inactive,inactive,Insoluble,Active,–
–,–,C[n+]1ccc(-c2c3nc(c(-c4cc[n+](C)cc4)c4ccc([nH]4)c(-c4cc[n+](C)cc4)c4ccc([nH]4)c(-c4cc[n+](C)cc4)c4nc2C=C4)C=C3)cc1 [TMPYP4],–,–,–,43.1 µM,Dose-dependent effect,–,–,–,–,–,–,–,inactive,inactive,–,–,Activity (Nucleic Acid [27]): inactive; inhibition [28]: Active; Activity (Nucleic Acid [29]): inactive; Activity (Nucleic Acid [30]): Active

Structure (SMILES),solubility [2],solubility [11],Activity (Nucleic Acid [1]),Activity (Nucleic Acid [3]),Activity (Nucleic Acid [5]),IC50 (A549 [6]),Activity (Nucleic Acid [7]),Activity (Nucleic Acid [9]),Activity (Nucleic Acid [10]),Activity (A549 [14]),Activity (A549 [15]),Activity (Nucleic Acid [16]),Activity (Nucleic Acid [18]),Activity (A549 [19]),Activity (Nucleic Acid [20]),Activity (Nucleic Acid [21]),solubility [22],Activity (Nucleic Acid [23]),other results
O=C1c2ccc3c4ccc5c6c(ccc(c7ccc(c2c37)C(=O)N1CCN1CCCCC1)c64)C(=O)N(CCN1CCCCC1)C5=O,soluble,soluble,Dose-dependent effect,Dose-dependent effect,Dose-dependent effect,52.4 µM,Dose-dependent effect,Dose-dependent effect,Dose-dependent effect,–,–,Dose-dependent effect,Active,–,–,–,Insoluble,Active,Activity (A549 [24]): inactive; Activity (A549 [25]): inactive; Activity (A549 [26]): inactive
